Source: PubChem
Shown are actives, neighbours in structure and some others; about 2% of the full set was active somewhere.
Dynein transport = dynein cargo transport inhibition. 3617.4 mouse cells, GR-EGFP nuclear translocation imaging; test concentration mostly 20 µM; stimulated with dexamethasone, 1 µM; stronger effect = lower value. z-score, hits read low. hit rate 0.47% among 220,000;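 active = plate z-score of nuclear minus cytoplasmic receptor signal below a set negative limit, without overly bright fluorescence or cell loss, cut at about -3.5 in these data, passing the limit was not always enough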;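 note: z-score of nuclear minus cytoplasmic ring GR-EGFP intensity difference per well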
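medium = tetracycline-free induction medium containing charcoal-stripped FBS | also added = 1.0 µM final dexamethasone stimulus | schedule = 48 h induction, 1 h compound, 30 min dex at 37 °C | technique = fixed, Hoechst-stained cells imaged at 10x for EGFP | measure = GR-EGFP nuclear translocation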
Insulin prom inh = TRM-6 insulin promoter activity inhibition; TRM-6 cells, insulin promoter-eGFP reporter, imaging; reporter expression induced with tamoxifen; inhibition, % at 2 µM; hit rate 0.9% among 130,000; AID 1273;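 active = inhibition above the mean plus 3 SD, with well images judged a real hit on visual review, cut at about 60% in these data, passing the limit was not always enough; inconclusive = inhibition over the cutoff but images rejected on review; inactive = inhibition not above the cutoff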
Ins promoter up = MIN6 insulin promoter up-regulation; z-score at 5 µM; hit rate 0.3% among 190,000; MIN6 insulin promoter-GFP reporter, high-content imaging; stronger effect = higher value; AID 1625;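 active = z-score above 3 at 5 µM with at least 500 cells counted in the well; inconclusive = wells under 500 cells, flagged as cytotoxic or low count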
Autophagy HCS = autophagy modulation, high-content screen; hit rate 0.98% among 190,000; MEF GFP-LC3 puncta imaging; test concentration mostly 10 µM; calls only at 10 µM (by protocol);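 active = percentage of spot-positive cells more than 3 SD above its plate mean, without a fluorescence outlier flag or 80% toxicity; inconclusive = no clear call, values can overlap the other calls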;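 note: spot-positive cell cutoff set from DMSO-treated cells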
Active calls of the source: *; i = inactive; ? = inconclusive; · = no result given; + = active, no number.

SMILES | Dynein transport | Insulin prom inh | Ins promoter up | Autophagy HCS
O=C(COc1ccc([N+](=O)[O-])cc1)N/N=C/c1cc([N+](=O)[O-])ccc1N1CCOCC1 | 0.29 | -148 | -0.08 | i
CN1CCN(CCCNC(=O)c2cc3c(-c4ccc(Cl)cc4)nn(C)c3s2)CC1 | -0.82 | · | -1.3 | +
CCc1nnc(NC(=O)c2cc(S(=O)(=O)N3CCCCC3)ccc2N2CCOCC2)s1 | 0.4 | -22 | -0.03 | +
Cc1ccc2[nH]c3c(=O)n(N)c(C)nc3c2c1 | 0.53 | 94* | 0 | i
Cn1c(-c2c(N)n(C3CCCC3)c3nc4ccccc4nc23)nc2ccccc21 | 0.32 | -60 | 0.13 | +
Cc1ccc(C(=O)c2oc3ccccc3c2NC(=O)c2cc(-c3ccccc3O)n[nH]2)cc1 | 0.9 | 0 | 0.08 | +
O=C(NC12CC3CC(CC(C3)C1)C2)N(Cc1ccccc1)Cc1ccncc1 | -0.97 | · | -0.45 | i
Cc1cccc(NC(=O)c2ccccc2NC(=O)CCC(=O)O)c1 | 0.4 | 79* | -0.24 | i
Cn1c(-c2c(N)n(CCc3ccccc3)c3nc4ccccc4nc23)nc2ccccc21 | 0.1 | 1 | 1.7 | +
CCOc1ccc(NC(=O)CCC(=O)NNC(=O)COc2ccccc2C)cc1 | 0.54 | · | 1.4 | +
Nc1c(C(=O)Nc2nc3ccccc3s2)sc2nc(-c3cccs3)ccc12 | 9.4 | -196 | · | +
CCOCCCNC(=O)C(NC(=O)c1ccc2c(c1)OCO2)c1ccc(OC)cc1 (stereo not drawn) | 0.26 | -21 | -1 | i
NC(N)=NC(=S)Nc1ccc(Cl)cc1 | 0.39 | · | -0.97 | ·
CCC(=O)NC(=S)Nc1cccc(NC(=O)c2ccccc2)c1 | 1.6 | · | 1.2 | +
Cc1cccn2c(=O)c(/C=C(\C#N)C(=O)NCc3ccccc3)c(N3CCC(C(N)=O)CC3)nc12 | 4 | · | -0.19 | ·
O=C(O)c1ccc(Nc2nc(-c3ccccc3)c3ccccc3n2)cc1 | -0.63 | · | 0.59 | +
COc1ccccc1NC(=S)NC(=O)/C=C/c1ccco1 | -0.42 | 50 | 0.23 | i
Cc1ccc2nc(-c3ccc4c(c3)OCCO4)cn2c1 | -0.35 | · | 0.1 | ·
CC(C)(C)c1ccc(-c2noc(-c3ccc4c(c3)CCO4)n2)cc1 | 0.44 | · | -0.22 | ·
Cc1ccccc1CN(C)CC(=O)NC(C)CCc1ccccc1 (stereo not drawn) | 0.42 | · | 0.11 | +
CSc1ccc(/C=C(/Sc2nnc(-c3ccccc3)o2)C(=O)O)cc1 | 0.27 | 80* | 0.51 | i
O=C1OC2CC3CC1CC(O)(C3)C2 (stereo not drawn) | 0.8 | 86* | · | i
CCN(CC)Cc1c(O)ccc2c([N+](=O)[O-])c(C)n(-c3ccc(OC)cc3)c12 | 0.3 | 78* | · | i
Cc1nc2cc(NC(=O)N(C)c3ccc4ccccc4c3)ccc2o1 | 2.4 | 71* | -0.11 | i
Cn1cc(/C=C2\SC(=O)N(c3ccc(O)cc3)C2=O)c2ccccc21 | 0.058 | · | -1.3 | ·
SMILES | Dynein transport | Insulin prom inh | Ins promoter up | Autophagy HCS
COC(=O)c1c(NC(=O)/C=C/C(=O)O)sc(Cc2ccccc2)c1C | -0.79 | 8 | -0.2 | i
Cn1cnnc1Sc1nc([N+](=O)[O-])nn1C | 0.37 | · | 0.8 | i
CN1CCc2c(n(CC(O)CN3CCN(CCO)CC3)c3ccccc23)C1=O (stereo not drawn) | -0.47 | -73 | 0.15 | i
COCCNc1c(-c2cc3ccc(C)c(C)c3[nH]c2=O)nc2ccccn12 | 0.16 | · | -0.37 | i
O=C(NCc1ccccc1)C(Cc1ccccc1)NS(=O)(=O)c1cccc2nsnc12 (stereo not drawn) | 3.3 | -73 | 0.17 | i
COc1ccc(Nc2ncccc2C(=O)Nc2ccccc2)cc1 | 0.2 | 50 | 1.1 | +
CCC(=O)OCCNc1cc(Sc2nc3ccccc3s2)c2nonc2c1[N+](=O)[O-] | -2 | -4 | -1.2 | i
Cc1cc(-c2ccc(NC(=O)[C@@H]3CCCC[C@@H]3C(=O)O)c(C)c2)ccc1NC(=O)[C@@H]1CCCC[C@@H]1C(=O)O | -0.1 | · | 0.44 | i
Cc1nn(C2CCS(=O)(=O)C2)c(Cl)c1/C=C/C(=O)OCC(=O)Nc1ccccc1OC(F)F (stereo not drawn) | -0.64 | 66* | · | i
Cc1ccc(OCC(=O)N2CCCCCC2)c(C)c1 | 0.37 | -44 | -0.29 | i
N#Cc1cc(Cl)c(N2CCOCC2)cc1C#N | 1.6 | -20 | 0.27 | i
O=[N+]([O-])c1cc(C(F)(F)F)cc([N+](=O)[O-])c1NCCNC(=S)Nc1cccc(F)c1 | 0.07 | · | 0.88 | ·
O=C(N/N=C\c1ccc(-c2ccc([N+](=O)[O-])cc2)o1)c1ccc2c(c1)OCO2 | -0.36 | 3 | 0.48 | +
COc1ccc(N=c2oc3c(OC)cccc3cc2C(=O)NCc2ccco2)cc1OC | 0.45 | · | -0.76 | +
Cc1ccc(Nc2nc(N/N=C/c3c[nH]c4ccccc34)nc(N3CCOCC3)n2)cc1 | 0.11 | -3 | -1.4 | i
Cc1cc(=O)oc2cc(OCC(=O)OCC(=O)Nc3ccccc3C(C)C)ccc12 | -0.9 | 60* | -0.48 | i
COc1ccc(C(=O)CSc2[nH]c(=O)cc(C(F)(F)F)c2C#N)cc1 | -0.42 | · | -0.3 | ·
Cc1cc(=O)oc2cc(OCCSCCN3CCCCC3)ccc12 | -0.072 | · | 0.39 | ·
CC(C)c1ccc(CN2CC(C(=O)Nc3ccccc3)CC2=O)cc1 (stereo not drawn) | 2.4 | 75* | · | i
COc1ccc(CN2CCN(C(=O)CC(C)C)CC2)c2ccccc12 | -0.0072 | 75* | 1 | i
CCN1/C(=C/c2sc(-c3ccccc3C)c[n+]2C)Sc2ccccc21 | -1 | -285 | · | i
Cc1nc(Nc2ccc3c(c2)OCO3)c2oc3ccccc3c2n1 | -0.7 | 82* | -0.48 | i
Cc1ccccc1N=C1c2ccccc2C(=O)C1[N+](=O)[O-] (stereo not drawn) | -0.31 | · | 0.22 | i
CC1(C)CC(NCCN2CCN(C3=CC(=C(C#N)C#N)CC(C)(C)C3)CC2)=CC(=C(C#N)C#N)C1 | 0.45 | · | -2.5 | i
Cc1cc(C)c(S(=O)(=O)/N=C2/C=C(Sc3ncn[nH]3)C(=O)c3ccccc32)cc1C | -6.6* | -178 | 1.1 | i
SMILES | Dynein transport | Insulin prom inh | Ins promoter up | Autophagy HCS
Cc1ccc(S(=O)(=O)Nc2cc(-c3ccccc3)nn2C)cc1Cl | 0.29 | · | 0.59 | ·
Cc1cc(Nc2ccccc2)c2c([N+](=O)[O-])ccc(C)c2n1 | -0.59 | -57 | -1.1 | i
Cn1nccc1CNC(=O)c1c(Cl)cnn1C | -0.74 | 73* | · | i
O=C(CN1CCCCCC1)Nc1ccccc1F | 2.4 | -37 | 1.1 | i
CCCCCCC(=O)Cc1cc(OC)c(OC)cc1C=C(C(=O)OCC)C(=O)OCC | -4.3* | -5 | 0.05 | i
Nc1cccnc1Sc1cc(Cl)cc(Cl)c1 | -0.47 | 90* | 0.34 | i
CC(=O)Nc1cc(OC(C)=O)c2nonc2c1OC(C)=O | -5.1* | i | -0.18 | i
COc1ccc2[nH]c3c(=O)n(N)c(C)nc3c2c1 | -0.34 | 81* | -0.42 | i
